Active and inactive are the calls of the source. The rule behind the calls is not given here.
Key:
Type in all cases: cell-based
[1] = molecular target: T1, Cellular tumor antigen p53 (Homo sapiens, UniProt P04637); experiment: Activation of p53 in human NUGC4 cells assessed as change in HDAC1 mRNA level at 60 uM after 18 hrs by RT-PCR method relative to control; settings: read-out: FC
Method in brief: (§1)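 p53 signaling qPCR array of 84 p53-pathway genes. Cells were treated in 6-well plates for 18 h with 0.5% DMSO in compound and control samples. Total RNA was extracted and fold-changes were obtained by the ΔΔCt method against untreated control, with β2-microglobulin (B2M) as housekeeping gene. Two independent biological replicates per cell line.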

[2] = test system: Cellular tumor antigen p53 (Homo sapiens), P04637 [Y220C]; experiment: Activation of p53 Y220C mutant in human NUGC3 cells assessed as change in BAX mRNA level at 60 uM after 18 hrs by RT-PCR method relative to control
Method in brief: (§2)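 p53 signalling qPCR array covering 84 genes. Cells were exposed for 18 h, with 0.5% DMSO in both compound and control samples. Total RNA was extracted and purified. Fold-changes were calculated by ΔΔCt using β2-microglobulin (B2M) as the housekeeping gene. Two independent biological replicates were run per cell line.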

[3] = test system: Cellular tumor antigen p53 (Homo sapiens), P04637 [Y220C]; experiment: Activation of p53 Y220C mutant in human NUGC3 cells assessed as change in TP53 mRNA level at 60 uM after 18 hrs by RT-PCR method relative to control
Method in brief: (§3)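 p53 signalling qPCR array covering 84 p53 pathway genes. Cells were exposed for 18 h, and compound and control wells both held 0.5% DMSO. Total RNA was extracted and purified. Fold-changes were calculated by the ΔΔCt method against the untreated sample, with β2-microglobulin (B2M) as the housekeeping gene. Each cell line was run in two independent biological replicates.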

[4] = test system: Cellular tumor antigen p53 (Homo sapiens), P04637 [Y220C]; experiment: Activation of p53 Y220C mutant in human NUGC3 cells assessed as change in CDC25C mRNA level at 60 uM after 18 hrs by RT-PCR method relative to control; method in brief: as §2
[5] = test system: Cellular tumor antigen p53 (Homo sapiens), P04637 [Y220C]; experiment: Activation of p53 Y220C mutant in human NUGC3 cells assessed as change in CASP2 mRNA level at 60 uM after 18 hrs by RT-PCR method relative to control; method in brief: as §2
[6] = test system: Cellular tumor antigen p53 (Homo sapiens), P04637 [Y220C]; experiment: Activation of p53 Y220C mutant in human NUGC3 cells assessed as change in EI24 mRNA level at 60 uM after 18 hrs by RT-PCR method relative to control; method in brief: as §2
[7] = molecular target: T1, Cellular tumor antigen p53; experiment: Activation of p53 in human NUGC4 cells assessed as change in PRC1 mRNA level at 60 uM after 18 hrs by RT-PCR method relative to control; settings: read-out: FC
[8] = test system: Cellular tumor antigen p53 (Homo sapiens), P04637 [Y220C]; experiment: Activation of p53 Y220C mutant in human HuH7 cells assessed as increase in MDM2 mRNA level at 30 uM after 18 hrs by RT-PCR method
Method in brief: (§4)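 Real-time PCR. Cells were treated for 18 h, with 0.5% DMSO in both compound and control samples. Relative mRNA levels were quantified by the ΔΔCt method as fold-change against the untreated sample. Each sample was measured in triplicate, and data are given as mean ± SEM with an unpaired t-test.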

[9] = test system: Cellular tumor antigen p53 (Homo sapiens), P04637 [Y220C]; experiment: Activation of p53 Y220C mutant in human NUGC3 cells assessed as change in GADD45A mRNA level at 60 uM after 18 hrs by RT-PCR method relative to control; method in brief: as §2
[10] = test system: Cellular tumor antigen p53 (Homo sapiens), P04637 [Y220C]; experiment: Activation of p53 Y220C mutant in human NUGC3 cells assessed as change in TP53BP2 mRNA level at 60 uM after 18 hrs by RT-PCR method relative to control; method in brief: as §3
[11] = molecular target: T1, Cellular tumor antigen p53; experiment: Activation of p53 in human NUGC4 cells assessed as change in IGF1R mRNA level at 60 uM after 18 hrs by RT-PCR method relative to control; settings: read-out: FC; method in brief: as §1
[12] = test system: Cellular tumor antigen p53 (Homo sapiens), P04637 [Y220C]; experiment: Activation of p53 Y220C mutant in human HuH7 cells assessed as increase in p21 mRNA level at 30 uM after 18 hrs by RT-PCR method; method in brief: as §4
[13] = molecular target: T1, Cellular tumor antigen p53; experiment: Activation of p53 in human NUGC4 cells assessed as change in NFKB1 mRNA level at 60 uM after 18 hrs by RT-PCR method relative to control; settings: read-out: FC
Method in brief: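 p53-signalling qPCR array (84 pathway genes): cells treated 18 h in 0.5% DMSO, with DMSO-matched controls. Total RNA was extracted and fold-change quantified by the ΔΔCt method with β2-microglobulin (B2M) as housekeeping gene, normalized to the untreated sample. Two independent biological replicates per cell line.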

[14] = test system: Cellular tumor antigen p53 (Homo sapiens), P04637 [Y220C]; experiment: Activation of p53 Y220C mutant in human NUGC3 cells assessed as change in MSH2 mRNA level at 60 uM after 18 hrs by RT-PCR method relative to control; method in brief: as §3
[15] = molecular target: T1, Cellular tumor antigen p53; experiment: Activation of p53 in human NUGC4 cells assessed as change in CDKN2A mRNA level at 60 uM after 18 hrs by RT-PCR method relative to control; settings: read-out: FC; method in brief: as §1
[16] = test system: Cellular tumor antigen p53 (Homo sapiens), P04637 [Y220C]; experiment: Activation of p53 Y220C mutant in human NUGC3 cells assessed as change in CHEK1 mRNA level at 60 uM after 18 hrs by RT-PCR method relative to control; method in brief: as §2
[17] = molecular target: T1, Cellular tumor antigen p53; experiment: Activation of p53 in human NUGC4 cells assessed as change in ATM mRNA level at 60 uM after 18 hrs by RT-PCR method relative to control; settings: read-out: FC; method in brief: as §3
[18] = test system: Cellular tumor antigen p53 (Homo sapiens), P04637 [Y220C]; experiment: Activation of p53 Y220C mutant in human NUGC3 cells assessed as change in KRAS mRNA level at 60 uM after 18 hrs by RT-PCR method relative to control; method in brief: as §3
[19] = molecular target: T1, Cellular tumor antigen p53; experiment: Activation of p53 in human NUGC4 cells assessed as change in TP53AIP1 mRNA level at 60 uM after 18 hrs by RT-PCR method relative to control; settings: read-out: FC
[20] = molecular target: T1, Cellular tumor antigen p53; experiment: Activation of p53 in human NUGC4 cells assessed as change in CCNB1 mRNA level at 60 uM after 18 hrs by RT-PCR method relative to control; settings: read-out: FC; method in brief: as §1
[21] = molecular target: T1, Cellular tumor antigen p53; experiment: Activation of p53 in human NUGC4 cells assessed as change in STAT1 mRNA level at 60 uM after 18 hrs by RT-PCR method relative to control; settings: read-out: FC
[22] = molecular target: T1, Cellular tumor antigen p53; experiment: Activation of p53 in human NUGC4 cells assessed as change in CDK4 mRNA level at 60 uM after 18 hrs by RT-PCR method relative to control; settings: read-out: FC; method in brief: as §1
[23] = test system: Cellular tumor antigen p53 (Homo sapiens), P04637 [Y220C]; experiment: Activation of p53 Y220C mutant in human NUGC3 cells assessed as change in CDKN1A mRNA level at 60 uM after 18 hrs by RT-PCR method relative to control; method in brief: as §2
[24] = molecular target: T1, Cellular tumor antigen p53; experiment: Activation of p53 in human NUGC4 cells assessed as change in BAX mRNA level at 60 uM after 18 hrs by RT-PCR method relative to control; settings: read-out: FC; method in brief: as §3
[25] = test system: Cellular tumor antigen p53 (Homo sapiens), P04637 [Y220C]; experiment: Activation of p53 Y220C mutant in human NUGC3 cells assessed as change in TRAF2 mRNA level at 60 uM after 18 hrs by RT-PCR method relative to control; method in brief: as §3
[26] = test system: Cellular tumor antigen p53 (Homo sapiens), P04637 [Y220C]; experiment: Activation of p53 Y220C mutant in human NUGC3 cells assessed as change in BTG2 mRNA level at 60 uM after 18 hrs by RT-PCR method relative to control; method in brief: as §2

- fold induction at 60 µM [1]: 0.8
- fold change (FC) [2]: 1.1
- fold change (FC) [3]: 0.7
- fold change (FC) [4]: 0.7
- fold change (FC) [5]: 1.1
- fold change (FC) [6]: 0.8
- fold induction at 60 µM [7]: 0.8
- Activity [8]: Active
- fold change (FC) [9]: 2.2
- fold change (FC) [10]: 1.8
- fold induction at 60 µM [11]: 0.8
- Activity [12]: Active
- fold induction at 60 µM [13]: 0.8
- fold change (FC) [14]: 5.3
- fold induction at 60 µM [15]: 0.5 to 1
- fold change (FC) [16]: 1.2
- fold induction at 60 µM [17]: 1
- fold change (FC) [18]: 1.2
- fold induction at 60 µM [19]: 1
- fold induction at 60 µM [20]: 0.7
- fold induction at 60 µM [21]: 0.9
- fold induction at 60 µM [22]: 0.8
- fold change (FC) [23]: 3.1
- fold induction at 60 µM [24]: 0.8
- fold change (FC) [25]: 1.4
- fold change (FC) [26]: 1.9
Compound: CCNC(=O)c1c(O)c(I)c(-n2cccc2)c2sc(N(CC)CC)nc12
